Experimental data published in ChEMBL document CHEMBL1155099, “Natural products in parallel synthesis: triazole libraries of nonactic acid” (2008).
Active and inactive are the calls of the source.

What was measured:
Assay type in all cases: functional, organism-based
Pseudomonas aeruginosa = test: Antibacterial activity against Pseudomonas aeruginosa at 1 mM by almar blue dye reduction assay
How it was run: (§1)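 Single-point primary screen at 1 mM using Alamar Blue dye reduction as the growth read-out.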

Bacillus anthracis = test: Antibacterial activity against Bacillus anthracis at 1mM by almar blue dye reduction assay
Candida albicans = test: Antifungal activity against Candida albicans at 1 mM by almar blue dye reduction assay; how it was run: as §1
Staphylococcus aureus = test: Antibacterial activity against Staphylococcus aureus at 1 mM by almar blue dye reduction assay; how it was run: as §1
Escherichia coli = test: Antibacterial activity against Escherichia coli at 1 mM by almar blue dye reduction assay; how it was run: as §1
Bacillus subtilis = test: Antibacterial activity against Bacillus subtilis at 1 mM by almar blue dye reduction assay; how it was run: as §1
Bacillus cereus = test: Antibacterial activity against Bacillus cereus at 1 mM by almar blue dye reduction assay; how it was run: as §1
Saccharomyces cerevisiae = test: Antifungal activity against Saccharomyces cerevisiae at 1 mM by almar blue dye reduction assay; how it was run: as §1
Cryptococcus neoformans = test: Antifungal activity against Cryptococcus neoformans at 1 mM by almar blue dye reduction assay; how it was run: as §1

Measured: Activity

CC(C)NC(=O)[C@H](C)[C@H]1CC[C@@H](C[C@@H](C)n2cc(C#CCOc3ccc(C(F)(F)F)cc3)nn2)O1
inactive: all assays above

CCN(CC)C(=O)[C@H](C)[C@H]1CC[C@@H](C[C@@H](C)n2cc(C#Cc3ccc(-c4ccccc4)cc3)nn2)O1
inactive: all assays above

COc1cccc(OCC#Cc2cn([C@H](C)C[C@@H]3CC[C@H]([C@@H](C)C(=O)N4CCN(CC5CCCO5)CC4)O3)nn2)c1OC (some centres not stated)
inactive: all assays above

CCCCCC#Cc1cn([C@H](C)C[C@@H]2CC[C@H]([C@@H](C)C(=O)N(CC)CC)O2)nn1
inactive: all assays above

CCN(CC)C(=O)[C@H](C)[C@H]1CC[C@@H](C[C@@H](C)n2cc(C#CCOc3ccc(C(F)(F)F)cc3)nn2)O1
inactive: all assays above

C[C@H](C[C@@H]1CC[C@H]([C@@H](C)C(=O)N2CCN(CC3CCCO3)CC2)O1)n1cc(C#CCN(C)C)nn1 (some centres not stated)
inactive: all assays above

CC(C)NC(=O)[C@H](C)[C@H]1CC[C@@H](C[C@@H](C)n2cc(C#CCCCC#N)nn2)O1
inactive: all assays above

CCN(CC)C(=O)[C@H](C)[C@H]1CC[C@@H](C[C@@H](C)n2cc(C#CCN3CCN(c4ccccc4)CC3)nn2)O1
inactive: all assays above

C[C@H](C[C@@H]1CC[C@H]([C@@H](C)C(=O)N2CCCC2)O1)n1cc(C#CCOc2ccccc2)nn1
inactive: all assays above

COc1ccc(OCC#Cc2cn([C@H](C)C[C@@H]3CC[C@H]([C@@H](C)C(=O)NC(C)C)O3)nn2)cc1
inactive: all assays above

C[C@H](C[C@@H]1CC[C@H]([C@@H](C)C(=O)N(C)Cc2ccccc2)O1)n1cc(C#Cc2ccc(C(F)(F)F)cc2)nn1
inactive: all assays above

COc1ccc(C#Cc2cn([C@H](C)C[C@@H]3CC[C@H]([C@@H](C)C(=O)N(C)Cc4ccccc4)O3)nn2)cc1
inactive: all assays above

C[C@H](C[C@@H]1CC[C@H]([C@@H](C)C(=O)N2CCCC2)O1)n1cc(C#Cc2ccc(-c3ccccc3)cc2)nn1
inactive: all assays above

CCN(CC)C(=O)[C@H](C)[C@H]1CC[C@@H](C[C@@H](C)n2cc(C#CCOc3cccc(-c4ccccc4)c3)nn2)O1
inactive: all assays above

COc1ccc(C#Cc2cn([C@H](C)C[C@@H]3CC[C@H]([C@@H](C)C(=O)N4CCN(CC5CCCO5)CC4)O3)nn2)cc1 (some centres not stated)
inactive: all assays above

CC(C)NC(=O)[C@H](C)[C@H]1CC[C@@H](C[C@@H](C)n2cc(C#CCN3CCC(c4ccccc4)CC3)nn2)O1
inactive: all assays above

C[C@H](C[C@@H]1CC[C@H]([C@@H](C)C(=O)N2CCN(CC3CCCO3)CC2)O1)n1cc(C#CCN(C)CCc2ccccc2)nn1 (some centres not stated)
inactive: all assays above

CC(C)NC(=O)[C@H](C)[C@H]1CC[C@@H](C[C@@H](C)n2cc(C#Cc3ccccn3)nn2)O1
inactive: all assays above
